Measurements reported in ChEMBL document CHEMBL1240433, “Design, synthesis, and antitubercular evaluation of novel series of 3-benzofuran-5-aryl-1-pyrazolyl-pyridylmethanone and 3-benzofuran-5-aryl-1-pyrazolylcarbonyl-4-oxo-naphthyridin analogs” (Eur J Med Chem, 2010).
≈ marks a conversion by molar mass, not a printed value.

System: Mycobacterium tuberculosis
Experiment: Antitubercular activity against multidrug-resistant Mycobacterium tuberculosis H37Rv after 6 weeks
Assay type: functional
In short: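 Lowenstein-Jensen slope assay. DMSO stocks of 250 and 10 µg/mL were each mixed 0.8 mL into 7.2 mL L.J. medium, then inspissated at 75-80 °C for 3 days. A loopful of culture was dispersed with glass beads in sterile water by vortexing for 2 min and streaked onto the slopes. DMSO-only and drug-free media served as controls. Bacterial counts were read after 6 weeks at 37 °C.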

Structure (SMILES)	MIC
CCn1cc(C(=O)N2N=C(c3cc4ccccc4o3)CC2c2ccccc2Cl)c(=O)c2ccc(C)nc21 (stereo not given)	8.4 µg/mL (≈ 16.4 µM)
CCn1cc(C(=O)N2N=C(c3cc4ccccc4o3)CC2c2ccco2)c(=O)c2ccc(C)nc21 (stereo not given)	8.5 µg/mL (≈ 18.2 µM)
CCn1cc(C(=O)N2N=C(c3cc4ccccc4o3)CC2c2ccc(O)cc2)c(=O)c2ccc(C)nc21 (stereo not given)	3.8 µg/mL (≈ 7.72 µM)
O=C(O)c1ccccc1C1CC(c2cc3ccccc3o2)=NN1C(=O)c1ccncc1 (stereo not given)	3.2 µg/mL (≈ 7.78 µM)
O=C(c1ccncc1)N1N=C(c2cc3ccccc3o2)CC1c1ccco1 (stereo not given)	10.4 µg/mL (≈ 29.1 µM)
O=C(c1ccncc1)N1N=C(c2cc3ccccc3o2)CC1c1ccccc1O (stereo not given)	6.2 µg/mL (≈ 16.2 µM)
CCn1cc(C(=O)N2N=C(c3cc4ccccc4o3)CC2c2cccc([N+](=O)[O-])c2)c(=O)c2ccc(C)nc21 (stereo not given)	3.7 µg/mL (≈ 7.09 µM)
O=C(c1ccncc1)N1N=C(c2cc3ccccc3o2)CC1c1ccc(O)cc1 (stereo not given)	6.2 µg/mL (≈ 16.2 µM)
CCn1cc(C(=O)N2N=C(c3cc4ccccc4o3)CC2c2ccccc2)c(=O)c2ccc(C)nc21 (stereo not given)	10.8 µg/mL (≈ 22.7 µM)
CCn1cc(C(=O)N2N=C(c3cc4ccccc4o3)CC2c2ccc(N(C)C)cc2)c(=O)c2ccc(C)nc21 (stereo not given)	10.6 µg/mL (≈ 20.4 µM)
O=C(c1ccncc1)N1N=C(c2cc3ccccc3o2)CC1c1cccc([N+](=O)[O-])c1 (stereo not given)	6.9 µg/mL (≈ 16.7 µM)
CCn1cc(C(=O)N2N=C(c3cc4ccccc4o3)CC2c2ccc(OC)cc2O)c(=O)c2ccc(C)nc21 (stereo not given)	5.4 µg/mL (≈ 10.3 µM)
O=C(c1ccncc1)N1N=C(c2cc3ccccc3o2)CC1c1ccccc1Cl (stereo not given)	9.5 µg/mL (≈ 23.6 µM)
O=C(c1ccncc1)N1N=C(c2cc3ccccc3o2)CC1c1ccc(Cl)cc1 (stereo not given)	10.6 µg/mL (≈ 26.4 µM)
CCn1cc(C(=O)N2N=C(c3cc4ccccc4o3)CC2c2ccccc2C(=O)O)c(=O)c2ccc(C)nc21 (stereo not given)	7.8 µg/mL (≈ 15 µM)
CCn1cc(C(=O)N2N=C(c3cc4ccccc4o3)CC2c2ccc(Cl)cc2)c(=O)c2ccc(C)nc21 (stereo not given)	6.3 µg/mL (≈ 12.3 µM)
CCn1cc(C(=O)N2N=C(c3cc4ccccc4o3)CC2c2ccc(OC)cc2)c(=O)c2ccc(C)nc21 (stereo not given)	8.5 µg/mL (≈ 16.8 µM)
NNC(=O)c1ccncc1 [ISONIAZID]	8.5 µg/mL (≈ 62 µM)
CCn1cc(C(=O)N2N=C(c3cc4ccccc4o3)CC2c2ccccc2O)c(=O)c2ccc(C)nc21 (stereo not given)	6.4 µg/mL (≈ 13 µM)
CCn1cc(C(=O)N2N=C(c3cc4ccccc4o3)CC2c2ccccc2[N+](=O)[O-])c(=O)c2ccc(C)nc21 (stereo not given)	3.6 µg/mL (≈ 6.9 µM)
COc1ccccc1C1CC(c2cc3ccccc3o2)=NN1C(=O)c1ccncc1 (stereo not given)	5.7 µg/mL (≈ 14.3 µM)
O=C(c1ccncc1)N1N=C(c2cc3ccccc3o2)CC1c1ccccc1 (stereo not given)	9.5 µg/mL (≈ 25.9 µM)
CO[C@H]1/C=C/O[C@@]2(C)Oc3c(C)c(O)c4c(O)c(c(/C=N/N5CCN(C)CC5)c(O)c4c3C2=O)NC(=O)/C(C)=C\C=C\[C@H](C)[C@H](O)[C@@H](C)[C@@H](O)[C@@H](C)[C@H](OC(C)=O)[C@@H]1C [RIFAMPIN]	4.2 µg/mL (≈ 5.1 µM)
CCn1cc(C(=O)N2N=C(c3cc4ccccc4o3)CC2/C=C/c2ccccc2)c(=O)c2ccc(C)nc21 (stereo not given)	7.4 µg/mL (≈ 14.7 µM)
CCn1cc(C(=O)N2N=C(c3cc4ccccc4o3)CC2c2ccccc2OC)c(=O)c2ccc(C)nc21 (stereo not given)	8.5 µg/mL (≈ 16.8 µM)
O=C(c1ccncc1)N1N=C(c2cc3ccccc3o2)CC1c1ccccc1[N+](=O)[O-] (stereo not given)	7.5 µg/mL (≈ 18.2 µM)
COc1ccc(C2CC(c3cc4ccccc4o3)=NN2C(=O)c2ccncc2)c(O)c1 (stereo not given)	4.5 µg/mL (≈ 10.9 µM)
O=C(c1ccncc1)N1N=C(c2cc3ccccc3o2)CC1/C=C/c1ccccc1 (stereo not given)	7.5 µg/mL (≈ 19.1 µM)
CN(C)c1ccc(C2CC(c3cc4ccccc4o3)=NN2C(=O)c2ccncc2)cc1 (stereo not given)	11.5 µg/mL (≈ 28 µM)
COc1ccc(C2CC(c3cc4ccccc4o3)=NN2C(=O)c2ccncc2)cc1 (stereo not given)	5.5 µg/mL (≈ 13.8 µM)
